Measurements reported in ChEMBL document CHEMBL4390654, “Microwave-assisted solid-phase synthesis of antisense acpP peptide nucleic acid-peptide conjugates active against colistin- and tigecycline-resistant E. coli and K. pneumoniae” (Eur J Med Chem, 2019).

Experiments:
Escherichia coli [1] = test: Antibacterial activity against Escherichia coli ATCC 25922 assessed as reduction in microbial growth incubated for 20 hrs; type: functional; details: ATCC 25922, 20 h
Summary of the method: (§1)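 Broth microdilution MIC (modified Hancock protocol) in non-binding polystyrene plates. Inoculum ~2 × 10^5 CFU/mL in Mueller-Hinton broth with Mg²⁺ and Ca²⁺ at 4 mg/L each. Compounds dissolved in water, diluted in 0.01% acetic acid/0.2% BSA (final), added as 10× stocks. Covered plates incubated 20 h at 35 °C (± 2 °C) with 220 rpm circular shaking before MIC read.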

Escherichia coli [2] = test: Antibacterial activity against Escherichia coli lacking a functional SbmA assessed as reduction in microbial growth incubated for 20 hrs
Summary of the method: (§2)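 Broth microdilution MIC after a modified Hancock protocol for cationic peptides, in non-binding polystyrene plates. Inoculum ~2 × 10^5 CFU/mL in Mueller-Hinton broth with Mg²⁺ and Ca²⁺ at 4 mg/L each. Compounds dissolved in water, diluted in 0.01% acetic acid, 0.2% BSA (final), added as 10× aliquots. Covered plates incubated 20 h at 35 °C (± 2 °C) with shaking at 220 rpm. MIC read as lowest inhibiting concentration.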

Klebsiella pneumoniae [3] = test: Antibacterial activity against Klebsiella pneumoniae ATCC 13883 assessed as reduction in microbial growth incubated for 20 hrs; type: functional; details: ATCC 13883, 20 h; summary of the method: as §2
Pseudomonas aeruginosa = test: Antibacterial activity against Pseudomonas aeruginosa PAO1 assessed as reduction in microbial growth incubated for 20 hrs; type: functional; details: PAO1, 20 h; summary of the method: as §2
Acinetobacter baumannii = test: Antibacterial activity against Acinetobacter baumannii ATCC 19606 assessed as reduction in microbial growth incubated for 20 hrs; type: functional; details: ATCC 19606 = CIP 70.34 = JCM 6841, 20 h; summary of the method: as §2
Staphylococcus aureus = test: Antibacterial activity against Staphylococcus aureus ATCC 29213 assessed as reduction in microbial growth incubated for 20 hrs; type: functional; details: ATCC 29213, 20 h; summary of the method: as §2
Escherichia coli [4] = test: Antibacterial activity against multi-drug resistant Escherichia coli NMI 3548/14 assessed as reduction in microbial growth incubated for 20 hrs; type: functional; details: NMI 3548/14, 20 h; summary of the method: as §1
Escherichia coli [5] = test: Antibacterial activity against multi-drug resistant Escherichia coli NMI 3898/15 assessed as reduction in microbial growth incubated for 20 hrs; type: functional; details: NMI 3898/15, 20 h; summary of the method: as §1
Klebsiella pneumoniae [6] = test: Antibacterial activity against multi-drug resistant Klebsiella pneumoniae NMI 2697/14 assessed as reduction in microbial growth incubated for 20 hrs; type: functional; details: NMI 2697/14, 20 h; summary of the method: as §1
Klebsiella pneumoniae [7] = test: Antibacterial activity against multi-drug resistant Klebsiella pneumoniae NMI 3081/09 assessed as reduction in microbial growth incubated for 20 hrs; type: functional; details: NMI 3081/09, 20 h; summary of the method: as §1
[8] = Hemolytic activity against RBC (unknown origin) at 100 uM; type: ADME, cell-based, Erythrocyte; details: red blood cells (erythrocytes); read-out: Activity

SMILES	MIC (Escherichia coli [1]) [µg/mL]	MIC (Escherichia coli [2]) [µg/mL]	MIC (Klebsiella pneumoniae [3]) [µg/mL]	MIC (Pseudomonas aeruginosa) [µg/mL]	MIC (Acinetobacter baumannii) [µg/mL]	MIC (Staphylococcus aureus) [µg/mL]	MIC (Escherichia coli [4]) [µg/mL]	MIC (Escherichia coli [5]) [µg/mL]	MIC (Klebsiella pneumoniae [6]) [µg/mL]	MIC (Klebsiella pneumoniae [7]) [µg/mL]	hemolysis at 100 µM [8] [%]
CC[C@@H](C)[C@@H](NC(=O)[C@H]1CCCN1C(=O)[C@@H](CCCNC(=N)N)NC(=O)[C@H]1CCCN1C(=O)[C@@H](Cc1cnc[nH]1)NC(=O)[C@@H](CO)NC(=O)[C@H](NC(=O)[C@H]1CCCN1C(=O)[C@@H](CCCNC(=N)N)NC(=O)[C@H]1CCCN1C(=O)[C@@H](CO)NC(=O)[C@@H](Cc1ccc(O)cc1)NC(=O)[C@H]1CCCN1C(=O)[C@@H](CCCNC(=N)N)NC(=O)[C@H]1CCCN1C(=O)[C@@H](CCCNC(=N)N)NC(=O)CCCCCNC(=O)[C@H](N)CCCNC(=N)N)[C@H](C)O)C(=O)N[C@H](CCCNC(=N)N)C(=O)N[C@@H](C(=O)N[C@H](CSC1CC(=O)N(CCC(=O)NCCOCCOC(=O)N[C@H](CS)C(=O)N[C@@H](C(=O)N[C@H](CS)C(=O)N[C@H](C)C(=O)N[C@@H](C(=O)N[C@H](C)C(=O)N[C@H](CS)C(=O)N[C@@H](C(=O)N[C@H](CS)C(=O)N[C@@H](C(N)=O)[C@H](C)O)[C@H](C)O)[C@H](C)O)[C@H](C)O)C1=O)C(N)=O)C(C)C (some centres not stated)	32	64	8 to 16	> 64	64	> 64	32	32 to 64	≥ 64	64	< 1
CCN1CCN(C(=O)N[C@@H](C(=O)N[C@@H]2C(=O)N3[C@@H]2SC(C)(C)[C@@H]3C(=O)O)c2ccccc2)C(=O)C1=O [PIPERACILLIN]	–	–	–	–	–	–	8	> 256	> 256	> 256	–
NCC[C@H](O)C(=O)N[C@@H]1C[C@H](N)[C@@H](O[C@H]2O[C@H](CN)[C@@H](O)[C@H](O)[C@H]2O)[C@H](O)[C@H]1O[C@H]1O[C@H](CO)[C@@H](O)[C@H](N)[C@H]1O [AMIKACIN]	–	–	–	–	–	–	8	2	32	16	–
C[C@H]1[C@H](NC(=O)/C(=N\OC(C)(C)C(=O)O)c2csc(N)n2)C(=O)N1S(=O)(=O)O [AZTREONAM]	–	–	–	–	–	–	> 16	8	16	> 256	–
CC(C)(O/N=C(\C(=O)N[C@@H]1C(=O)N2C(C(=O)[O-])=C(C[n+]3ccccc3)CS[C@H]12)c1csc(N)n1)C(=O)O [CEFTAZIDIME]	–	–	–	–	–	–	2	64	> 32	64	–
CO/N=C(\C(=O)N[C@@H]1C(=O)N2C(C(=O)[O-])=C(C[N+]3(C)CCCC3)CS[C@H]12)c1csc(N)n1	–	–	–	–	–	–	2	–	16	> 256	–
CC1(C)S[C@@H]2[C@H](NC(=O)[C@H](N)c3ccccc3)C(=O)N2[C@H]1C(=O)O [AMPICILLIN]	–	–	–	–	–	–	> 128	> 256	> 128	> 256	–
CN(C)c1cc(NC(=O)CNC(C)(C)C)c(O)c2c1C[C@H]1C[C@H]3[C@H](N(C)C)C(O)=C(C(N)=O)C(=O)[C@@]3(O)C(O)=C1C2=O [TIGECYCLINE]	–	–	–	–	–	–	16	0.5	0.5	2	–
C[C@@H](O)[C@H]1C(=O)N2C(C(=O)O)=C(S[C@@H]3CN[C@H](C(=O)N(C)C)C3)[C@H](C)[C@H]12 [MEROPENEM]	–	–	–	–	–	–	0.5	0.125	1	> 32	–
